Results published in ChEMBL document CHEMBL4038268, “Methylpyrrole inhibitors of BET bromodomains” (Bioorg Med Chem Lett, 2017).
pIC50, pKi: −log10 of the molar value.

How the values were obtained:
[1] = system: OPM-2; assay: Antitumor activity against human OPM2 cells xenografted in SCID-Beige mouse assessed as tumor growth inhibition at 150 mg/kg, po qd for 21 days measured twice per week during compound dosing relative to control; assay type: functional; conditions: OPM-2, po, 504 h, read-out: TGI
[2] = target: Bromodomain-containing protein 1 (Homo sapiens, UniProt O95696); assay: Inhibition of human BRD1 (E556 to A688 residues) expressed in bacterial expression system by BROMOscan assay
[3] = target: CREB-binding protein (Homo sapiens, UniProt Q92793); assay: Inhibition of human CREBBP (R1081 to G1197 residues) expressed in bacterial expression system by BROMOscan assay
[4] = target: Bromodomain adjacent to zinc finger domain protein 2B (Homo sapiens, UniProt Q9UIF8); assay: Inhibition of human BAZ2B (S2054 to S2168 residues) expressed in bacterial expression system by BROMOscan assay
[5] = target: Bromodomain-containing protein 4 (Homo sapiens, UniProt O60885); assay: Binding affinity to BRD4 BD1 (K57 to E168 residues) (unknown origin) after 1 hr by Alexa-647-conjugated probe based TR-FRET assay
[6] = system: Mus musculus; assay: Toxicity in SCID-Beige mouse assessed as body weight loss at 150 mg/kg, po qd for 21 days measured during compound dosing relative to control; assay type: organism-based; conditions: in vivo, 504 h
[7] = system: OPM-2; assay: Antitumor activity against human OPM2 cells xenografted in SCID-Beige mouse assessed as tumor growth inhibition at 100 mg/kg, po qd for 14 days measured twice per week during compound dosing relative to control; assay type: functional; conditions: OPM-2, po, 336 h, read-out: TGI
Method in brief: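 OPM-2 multiple myeloma xenografts in mice dosed orally over 14 days. Either once daily at 100 mg/kg or twice daily at 50 mg/kg ×2, the same total dose. Tumor growth inhibition was calculated over the treatment period. Mean ± SE, n = 10 per group.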

[8] = Toxicity in po dosed SCID-Beige mouse administered once daily; assay type: organism-based; conditions: in vivo
Method in brief: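 Oral once-daily dosing in mice bearing OPM-2 multiple myeloma xenografts. Tolerability was judged from mean body-weight loss over the course of the study.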

[9] = system: OPM-2; assay: Antitumor activity against human OPM2 cells xenografted in SCID-Beige mouse assessed as tumor growth inhibition at 100 mg/kg, po bid for 14 days measured twice per week during compound dosing relative to control; assay type: functional; conditions: OPM-2, po, 336 h, read-out: TGI
[10] = target: Bromodomain-containing protein 7 (Homo sapiens, UniProt Q9NPI1); assay: Inhibition of human BRD7 (L125 to R254 residues) expressed in mammalian expression system by BROMOscan assay
Chain of Bromodomain-containing protein 7 (Q9NPI1 whole entry, the tested form may be a part, canonical isoform): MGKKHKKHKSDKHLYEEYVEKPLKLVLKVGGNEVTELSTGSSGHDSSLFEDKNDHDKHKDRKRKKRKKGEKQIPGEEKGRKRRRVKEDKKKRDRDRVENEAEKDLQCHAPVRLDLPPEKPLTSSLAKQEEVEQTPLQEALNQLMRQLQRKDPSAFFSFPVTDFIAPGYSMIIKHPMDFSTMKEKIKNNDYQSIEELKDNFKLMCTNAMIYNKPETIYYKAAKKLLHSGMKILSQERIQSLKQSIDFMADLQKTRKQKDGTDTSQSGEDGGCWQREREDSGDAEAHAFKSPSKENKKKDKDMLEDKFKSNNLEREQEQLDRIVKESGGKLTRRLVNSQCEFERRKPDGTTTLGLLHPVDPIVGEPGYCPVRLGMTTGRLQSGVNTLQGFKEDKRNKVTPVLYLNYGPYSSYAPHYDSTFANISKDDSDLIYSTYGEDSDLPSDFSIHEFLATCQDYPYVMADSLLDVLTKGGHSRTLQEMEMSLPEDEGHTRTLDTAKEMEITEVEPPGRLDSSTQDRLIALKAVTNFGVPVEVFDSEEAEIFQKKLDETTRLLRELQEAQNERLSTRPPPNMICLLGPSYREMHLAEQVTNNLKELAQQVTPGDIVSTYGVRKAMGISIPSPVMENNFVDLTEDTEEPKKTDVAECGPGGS

[11] = target: Bromodomain-containing protein 9 (Homo sapiens) (UniProt Q9H8M2); assay: Inhibition of human BRD9 isoform 1 (R130 to V259 residues) expressed in bacterial expression system at 1 uM by BROMOscan assay relative to control
[12] = target: Chromatin remodeling regulator CECR2 (Homo sapiens, UniProt Q9BXF3); assay: Inhibition of human CECR2 (P423 to D543 residues) expressed in bacterial expression system by BROMOscan assay
[13] = target: Histone acetyltransferase KAT2A (Homo sapiens, UniProt Q92830); assay: Inhibition of human GCN5L2 (E726 to K837 residues) expressed in bacterial expression system by BROMOscan assay
Chain of Histone acetyltransferase KAT2A (Q92830 whole entry, the tested form may be a part): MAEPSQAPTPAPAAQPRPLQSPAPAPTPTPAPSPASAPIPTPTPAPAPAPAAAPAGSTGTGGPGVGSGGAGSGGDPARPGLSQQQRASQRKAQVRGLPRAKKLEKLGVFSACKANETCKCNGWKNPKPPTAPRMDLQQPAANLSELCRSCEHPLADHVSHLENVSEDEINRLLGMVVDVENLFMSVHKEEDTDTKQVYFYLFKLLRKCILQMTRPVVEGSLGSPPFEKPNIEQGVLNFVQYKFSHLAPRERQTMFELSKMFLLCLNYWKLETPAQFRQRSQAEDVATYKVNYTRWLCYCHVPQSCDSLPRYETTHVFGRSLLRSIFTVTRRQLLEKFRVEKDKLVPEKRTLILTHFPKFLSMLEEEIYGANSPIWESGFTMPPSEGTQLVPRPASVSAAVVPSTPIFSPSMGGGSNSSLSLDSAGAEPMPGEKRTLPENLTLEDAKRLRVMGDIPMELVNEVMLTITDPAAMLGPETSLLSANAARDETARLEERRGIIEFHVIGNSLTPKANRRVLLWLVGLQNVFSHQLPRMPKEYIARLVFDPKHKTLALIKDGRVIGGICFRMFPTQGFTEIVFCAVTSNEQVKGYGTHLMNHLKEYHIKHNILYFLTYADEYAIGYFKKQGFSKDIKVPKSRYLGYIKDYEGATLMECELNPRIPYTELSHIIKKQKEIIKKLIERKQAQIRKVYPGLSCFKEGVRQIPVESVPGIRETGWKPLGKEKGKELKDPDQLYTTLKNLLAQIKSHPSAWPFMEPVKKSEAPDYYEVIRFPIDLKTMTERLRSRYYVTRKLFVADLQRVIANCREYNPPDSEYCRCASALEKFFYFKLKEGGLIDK

[14] = target: Protein polybromo-1 (Homo sapiens, UniProt Q86U86); assay: Inhibition of human PBRM1 bromodomain 5 (S645 to D766 residues) expressed in bacterial expression system by BROMOscan assay
[15] = target: Histone acetyltransferase KAT2B (Homo sapiens, UniProt Q92831); assay: Inhibition of human PCAF (G715 to D831 residues) expressed in mammalian expression system by BROMOscan assay
[16] = target: SWI/SNF-related matrix-associated actin-dependent regulator of chromatin subfamily A member 2 (Homo sapiens, UniProt P51531); assay: Inhibition of human SMARCA2 (S1377 to Q1486 residues) expressed in bacterial expression system by BROMOscan assay
[17] = target: Transcription initiation factor TFIID subunit 1-like (Homo sapiens, UniProt Q8IZX4); assay: Inhibition of human TAF1L (Q1523 to D1654 residues) expressed in bacterial expression system by BROMOscan assay
Chain of Transcription initiation factor TFIID subunit 1-like (Q8IZX4 whole entry, the tested form may be a part): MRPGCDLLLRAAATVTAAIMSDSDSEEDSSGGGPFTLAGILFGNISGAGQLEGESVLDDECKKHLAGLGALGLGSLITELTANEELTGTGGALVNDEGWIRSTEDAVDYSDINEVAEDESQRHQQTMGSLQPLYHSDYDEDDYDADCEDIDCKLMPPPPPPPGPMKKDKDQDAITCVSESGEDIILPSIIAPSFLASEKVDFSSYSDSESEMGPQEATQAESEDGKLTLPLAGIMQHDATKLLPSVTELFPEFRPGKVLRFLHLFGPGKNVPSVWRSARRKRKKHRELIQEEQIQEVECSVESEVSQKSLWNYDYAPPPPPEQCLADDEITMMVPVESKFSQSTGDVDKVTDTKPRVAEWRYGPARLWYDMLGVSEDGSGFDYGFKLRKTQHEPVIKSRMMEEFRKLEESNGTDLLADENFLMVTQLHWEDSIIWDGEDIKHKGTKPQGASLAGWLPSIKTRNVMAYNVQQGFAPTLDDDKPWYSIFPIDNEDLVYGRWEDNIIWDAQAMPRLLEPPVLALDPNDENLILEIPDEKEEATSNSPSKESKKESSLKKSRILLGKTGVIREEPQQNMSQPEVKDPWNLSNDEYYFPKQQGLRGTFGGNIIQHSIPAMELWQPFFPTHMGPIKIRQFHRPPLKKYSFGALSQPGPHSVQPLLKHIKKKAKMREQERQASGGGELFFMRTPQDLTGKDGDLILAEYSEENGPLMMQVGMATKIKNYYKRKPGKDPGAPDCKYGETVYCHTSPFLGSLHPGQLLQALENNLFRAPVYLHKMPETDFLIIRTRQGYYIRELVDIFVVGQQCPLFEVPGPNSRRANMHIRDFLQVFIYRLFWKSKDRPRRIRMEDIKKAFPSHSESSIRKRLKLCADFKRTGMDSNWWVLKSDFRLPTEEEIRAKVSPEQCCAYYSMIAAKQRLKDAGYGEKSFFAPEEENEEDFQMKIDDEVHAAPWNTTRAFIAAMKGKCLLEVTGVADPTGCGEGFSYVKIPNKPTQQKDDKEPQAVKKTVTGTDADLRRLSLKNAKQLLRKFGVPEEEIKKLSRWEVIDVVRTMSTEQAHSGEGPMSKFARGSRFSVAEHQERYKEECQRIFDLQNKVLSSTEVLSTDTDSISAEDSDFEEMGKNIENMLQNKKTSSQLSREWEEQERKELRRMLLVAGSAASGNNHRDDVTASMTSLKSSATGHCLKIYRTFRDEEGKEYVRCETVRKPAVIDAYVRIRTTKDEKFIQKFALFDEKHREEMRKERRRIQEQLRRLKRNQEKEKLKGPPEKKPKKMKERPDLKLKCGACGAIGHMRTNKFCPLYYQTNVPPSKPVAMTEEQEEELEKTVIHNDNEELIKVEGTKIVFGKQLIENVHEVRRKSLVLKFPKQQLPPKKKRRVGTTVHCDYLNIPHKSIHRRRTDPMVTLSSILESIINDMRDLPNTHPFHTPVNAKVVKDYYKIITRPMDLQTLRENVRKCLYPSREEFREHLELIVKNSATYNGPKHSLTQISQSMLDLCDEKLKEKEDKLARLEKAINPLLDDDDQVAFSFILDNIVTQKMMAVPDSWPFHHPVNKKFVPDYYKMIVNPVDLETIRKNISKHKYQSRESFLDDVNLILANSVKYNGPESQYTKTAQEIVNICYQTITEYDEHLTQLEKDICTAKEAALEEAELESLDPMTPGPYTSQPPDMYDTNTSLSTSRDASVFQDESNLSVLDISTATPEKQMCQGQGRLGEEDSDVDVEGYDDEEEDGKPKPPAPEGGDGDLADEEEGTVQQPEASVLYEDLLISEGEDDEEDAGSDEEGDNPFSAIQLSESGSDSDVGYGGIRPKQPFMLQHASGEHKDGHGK

[18] = target: SWI/SNF-related matrix-associated actin-dependent regulator of chromatin subfamily A member 4 (Homo sapiens, UniProt P51532); assay: Inhibition of human SMARCA4 (A1448 to S1575 residues) expressed in bacterial expression system by BROMOscan assay
Chain of SWI/SNF-related matrix-associated actin-dependent regulator of chromatin subfamily A member 4 (P51532 whole entry, the tested form may be a part): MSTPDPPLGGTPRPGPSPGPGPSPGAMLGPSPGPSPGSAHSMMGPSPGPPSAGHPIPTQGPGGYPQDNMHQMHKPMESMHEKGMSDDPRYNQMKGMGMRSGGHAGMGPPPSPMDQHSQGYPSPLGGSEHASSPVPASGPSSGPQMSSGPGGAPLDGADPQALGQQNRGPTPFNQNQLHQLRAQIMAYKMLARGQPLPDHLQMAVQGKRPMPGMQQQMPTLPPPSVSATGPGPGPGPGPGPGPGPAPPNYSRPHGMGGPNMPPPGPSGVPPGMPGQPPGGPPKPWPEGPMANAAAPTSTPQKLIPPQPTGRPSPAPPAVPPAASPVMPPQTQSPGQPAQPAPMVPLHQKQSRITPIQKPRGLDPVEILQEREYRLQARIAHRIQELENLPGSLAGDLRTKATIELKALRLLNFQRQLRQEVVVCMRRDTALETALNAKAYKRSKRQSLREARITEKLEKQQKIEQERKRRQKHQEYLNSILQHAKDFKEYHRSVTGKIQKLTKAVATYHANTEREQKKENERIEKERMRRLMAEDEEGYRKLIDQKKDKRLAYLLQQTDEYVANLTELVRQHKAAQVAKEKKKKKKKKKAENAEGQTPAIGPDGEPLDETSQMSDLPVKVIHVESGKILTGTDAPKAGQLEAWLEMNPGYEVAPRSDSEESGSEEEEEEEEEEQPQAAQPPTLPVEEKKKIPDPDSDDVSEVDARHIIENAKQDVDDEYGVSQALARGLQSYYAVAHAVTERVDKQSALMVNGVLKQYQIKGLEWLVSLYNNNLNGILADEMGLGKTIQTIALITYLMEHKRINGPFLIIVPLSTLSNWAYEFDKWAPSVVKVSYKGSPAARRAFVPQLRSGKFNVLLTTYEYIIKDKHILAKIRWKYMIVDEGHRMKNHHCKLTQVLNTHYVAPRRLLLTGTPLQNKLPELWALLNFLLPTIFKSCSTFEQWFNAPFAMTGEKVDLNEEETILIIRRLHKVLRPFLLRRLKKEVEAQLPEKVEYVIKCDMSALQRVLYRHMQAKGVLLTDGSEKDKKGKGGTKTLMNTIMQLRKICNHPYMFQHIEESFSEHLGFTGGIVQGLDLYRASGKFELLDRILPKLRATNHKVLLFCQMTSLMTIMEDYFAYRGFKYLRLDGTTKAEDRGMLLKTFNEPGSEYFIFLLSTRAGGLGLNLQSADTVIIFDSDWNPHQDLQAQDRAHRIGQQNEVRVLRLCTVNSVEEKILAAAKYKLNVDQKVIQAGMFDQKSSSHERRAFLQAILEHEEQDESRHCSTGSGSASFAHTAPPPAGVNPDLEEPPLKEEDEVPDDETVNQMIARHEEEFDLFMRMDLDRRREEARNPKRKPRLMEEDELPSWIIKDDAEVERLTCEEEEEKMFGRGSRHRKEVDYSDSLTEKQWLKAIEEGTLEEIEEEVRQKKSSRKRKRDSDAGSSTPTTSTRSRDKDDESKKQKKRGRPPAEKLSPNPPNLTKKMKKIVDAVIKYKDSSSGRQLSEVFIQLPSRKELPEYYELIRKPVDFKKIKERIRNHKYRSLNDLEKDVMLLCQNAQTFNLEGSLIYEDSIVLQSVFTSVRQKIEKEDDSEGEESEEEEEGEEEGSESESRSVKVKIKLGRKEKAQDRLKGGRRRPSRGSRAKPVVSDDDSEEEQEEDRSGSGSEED

[19] = system: OPM-2; assay: Antitumor activity against human OPM2 cells xenografted in SCID-Beige mouse assessed as tumor growth inhibition at 30 mg/kg, po qd for 21 days measured twice per week during compound dosing relative to control; assay type: functional; conditions: OPM-2, po, 504 h, read-out: TGI
[20] = system: Mus musculus; assay: Toxicity in SCID-Beige mouse assessed as body weight loss at 30 mg/kg, po qd for 21 days measured during compound dosing relative to control; assay type: organism-based; conditions: in vivo, 504 h

Row | pKi [5] | Structure (SMILES) | inhibition in vivo at 150 mg/kg [1] [%] | pIC50 [2] | pIC50 [3] | pIC50 [4] | Activity [6] [%] | inhibition in vivo at 100 mg/kg [7] [%] | MTD [8] [mg/kg/day] | inhibition in vivo at 100 mg/kg [9] [%] | pIC50 [10] | inhibition [11] [%] | pIC50 [12] | pIC50 [13] | pIC50 [14] | pIC50 [15] | pIC50 [16] | pIC50 [17] | pIC50 [18] | inhibition in vivo at 30 mg/kg [19] [%] | Activity [20] [%]
1 | 7.47 | Cc1[nH]c(-c2cc(S(C)(=O)=O)ccc2Oc2ccc(F)cc2F)c2c1C(=O)NCC2 | 68 | < 6.00 | 6.00 | < 6.00 | 1 to 3 | – | – | – | – | – | – | – | – | – | – | – | – | – | –
2 | 7.11 | Cn1cc(-c2cc(S(C)(=O)=O)ccc2Oc2ccc(F)cc2F)c2cc[nH]c(=O)c21 | – | – | – | – | – | – | – | – | < 6.00 | 88 | < 6.00 | < 6.00 | < 6.00 | – | < 6.00 | < 6.00 | < 6.00 | 64 | 1 to 3

Row | Structure (SMILES) | pKi [5] | inhibition in vivo at 150 mg/kg [1] [%] | pIC50 [2] | pIC50 [3] | pIC50 [4] | Activity [6] [%] | inhibition in vivo at 100 mg/kg [7] [%] | MTD [8] [mg/kg/day] | inhibition in vivo at 100 mg/kg [9] [%] | pIC50 [10] | inhibition [11] [%] | pIC50 [12] | pIC50 [13] | pIC50 [14] | pIC50 [15] | pIC50 [16] | pIC50 [17] | pIC50 [18] | inhibition in vivo at 30 mg/kg [19] [%] | Activity [20] [%]
3 | Cc1[nH]c(-c2cc(NS(C)(=O)=O)ccc2Oc2ccccc2)c2c1C(=O)CCC2 | 7.74 | – | < 6.00 | 6.00 | < 6.00 | – | 53 | 100 | 73 | < 6.00 | 67 | < 6.00 | < 6.00 | < 6.00 | < 6.00 | 6.00 | < 6.00 | < 6.00 | – | –
